The source of these data is PubChem BioAssay.

Activity calls are given as the source filed them.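 The calls were made as follows, unless noted: active = NADPH fluorescence slope more negative than the mean of all samples by about 3 SD, 99.7% confidence; inactive = the rest.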

The nature of assay [1]: inhibitors of TNFa-induced NFkB p65 translocation, primary screen, imaging, HUVEC, MLSMR starter and 10KST1 sets (AID 438;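 active = inhibition above 20% together with a positive visual image hit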;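 also: compound added about 3h40 before a 20 min TNFalpha stimulation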;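 as to inhibition: signal is the nuclear over cytoplasmic p65 intensity ratio per well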). The conditions noted are these: HUVEC TNFa-induced p65 nuclear translocation; cell count: measured here: nuclei count (cytotoxicity indicator), at 2.08 µM; inhibition: at 2 µM, stronger effect = higher value, 0% TNFa-plus-vehicle, 100% no-TNFa wells.
The nature of assay [2]: inhibitors of E-selectin induction by TNFa, primary screen, imaging, HUVEC, immunofluorescence, MLSMR starter and 10KST1 sets (AID 487;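 active = visually confirmed hit in the image check and inhibition above 20%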;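 as to inhibition: signal is fraction of cell area covered by stained E-selectin grains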;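 as to nuclei count: 100% = median nuclei count of all wells on the same plate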). The conditions noted are these: HUVEC TNFalpha-induced E-selectin immunofluorescence imaging, at 2 µM; inhibition: stronger effect = higher value; nuclei count: measured here: cell number, toxicity.
A short description of assay [3]: DUSP6 inhibitors restoring Erk phosphorylation by chemical complementation, primary imaging in DUSP6-transfected HeLa (AID 609;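 active = compounds giving at least 50% inhibition in the cell-based MKP-3 phosphatase rescue imaging test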;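 as to inhibition: phospho-Erk level distribution per well compared with pooled transfected vehicle control wells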). Conditions: HeLa MKP-3 transfected, phospho-Erk imaging KS statistic, at 10 µM, cells stimulated with TPA for 15 min.
Assay [4] addresses Dual specificity protein phosphatase 6 (Homo sapiens) (UniProt Q16828). Described as above. Conditions: HeLa MKP-3 transfected, phospho-Erk imaging KS statistic; at 10 µM; stronger effect = higher value; cells stimulated with TPA for 15 min.
The target of assay [5] is Voltage-gated potassium channel subunit beta-2 (Rattus norvegicus) (UniProt P62483). The assay is described as follows: KvBeta enzyme negative modulators, primary screen, biochemical, NADPH fluorescence (AID 622;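 active = fluorescence slope higher than the sample average by over 3 SD, cut at about -0.22 in these data, passing the limit was not always enough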;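 also: slope of raw intensity against log time taken from 70 to 1610 s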). The conditions noted are these: recombinant KvBeta, 4-cyanobenzaldehyde reduction, at 10 µM, stronger effect = higher value.
Chain of Voltage-gated potassium channel subunit beta-2 (Rattus norvegicus) (P62483 whole entry, looked up): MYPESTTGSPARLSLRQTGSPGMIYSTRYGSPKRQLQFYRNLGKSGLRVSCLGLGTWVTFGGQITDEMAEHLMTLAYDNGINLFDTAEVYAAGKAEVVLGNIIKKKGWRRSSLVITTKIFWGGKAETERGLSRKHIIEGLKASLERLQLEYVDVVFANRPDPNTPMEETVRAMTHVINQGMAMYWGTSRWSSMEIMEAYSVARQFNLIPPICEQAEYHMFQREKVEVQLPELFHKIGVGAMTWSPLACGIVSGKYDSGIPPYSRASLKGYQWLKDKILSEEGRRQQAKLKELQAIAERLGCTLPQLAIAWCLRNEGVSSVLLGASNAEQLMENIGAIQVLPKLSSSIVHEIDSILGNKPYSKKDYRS
Assay [6] has the same target. The assay is described as follows: KvBeta positive modulators, primary screen, biochemical, NADPH fluorescence (AID 623).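 Also: fluorescence intensity change per second fitted from 20 to 320 s.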 Conditions: Recombinant KvBeta, NADPH fluorescence decrease slope, 10 min; at 10 µM; stronger effect = lower value.
The target in assay [7] is Muscarinic acetylcholine receptor M4 (Homo sapiens) (UniProt P08173). The assay is described as follows: compounds altering M4/GIRK thallium flux, either direction, primary screen, M4 allosteric agonist project, cell-based, HEK293 M4/GIRK, BTC-AM (AID 625;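 active = fluorescence slope after compound addition differing from the mean of all tested samples at 99.7% confidence, mostly higher but some lower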;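 also: thallium influx through GIRK channels coupled to M4 in HEK293 cells with BTC-AM dye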). The conditions noted are these: at 10 µM, actives lie on both sides. An outline of the steps: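 Assay system: HEK293 cells with M4 receptor and GIRK channels / Controls: carbachol and DMSO controls / Schedule: 1 h dye loading, 2 min kinetic read / Technique: kinetic fluorescence with BTC-AM dye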
Chain of Muscarinic acetylcholine receptor M4 (Homo sapiens) (P08173 whole entry, looked up): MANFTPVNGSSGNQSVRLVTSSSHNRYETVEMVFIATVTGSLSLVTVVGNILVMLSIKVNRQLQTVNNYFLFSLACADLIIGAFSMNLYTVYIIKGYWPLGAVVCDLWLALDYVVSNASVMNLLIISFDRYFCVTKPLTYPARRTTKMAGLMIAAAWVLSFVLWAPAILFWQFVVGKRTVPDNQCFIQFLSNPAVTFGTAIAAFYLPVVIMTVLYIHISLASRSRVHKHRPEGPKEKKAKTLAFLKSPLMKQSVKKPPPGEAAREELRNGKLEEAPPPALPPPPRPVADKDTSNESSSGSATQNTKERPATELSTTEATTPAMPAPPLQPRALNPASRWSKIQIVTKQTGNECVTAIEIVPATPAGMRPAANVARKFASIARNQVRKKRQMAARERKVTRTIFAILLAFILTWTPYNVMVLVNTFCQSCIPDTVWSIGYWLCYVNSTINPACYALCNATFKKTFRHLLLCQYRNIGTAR

Assay [8] is described as follows: inhibitors of larval lipid processing in zebrafish, primary screen, whole organism, PED6 fluorescence, gall bladder and intestine (AID 686;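 active = a full or partial loss of lipid-probe fluorescence in the fish gall bladder, intestine or both, judged by eye; inactive = no fluorescence loss, or compound toxic to the fish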;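 also: signal comes from phospholipase A2 cleavage of quenched PED6 carried via bile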). Conditions: Zebrafish larvae PED6 lipid processing, fluorescence scoring; screened at 20 µM (by protocol). An outline of the steps: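 Doses: 20 µM single dose. Test system: live zebrafish larvae aged 5-7 days, whole organism. Quantity: five larvae per well. Measured by: By-eye fluorescence microscopy. Reagent: ingested quenched lipid PED6 at 100 nM. Read-out: visual per-well fluorescence inhibition score. Times: overnight exposure of larvae to compound plus PED6.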

Assay [9] in a line: inhibitors of Chlamydomonas gravitaxis, primary screen, whole organism, Chlamydomonas reinhardtii, WT vs cilia-less mutant, absorbance, 96-well (AID 463189;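 active = inhibition at or above 50% relative to wild type and mutant plate controls; inactive = inhibition below 50%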;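 also: 0% = wild type cc124 cells in DMSO and 100% = ciliumless bld1 mutant cells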). The conditions noted are these: OD600 absorbance, 2 days, at 10 µM, stronger effect = higher value.
The mark [10] stands for this setting: measured here: cell density z-score.
Setting [11] is: measured here: nuclear c-Myc green intensity z-score.
Setting [12] is: measured here: nuclear pErk red intensity z-score, stronger effect = higher value.

Chain of Dual specificity protein phosphatase 6 (Homo sapiens) (Q16828 whole entry, looked up): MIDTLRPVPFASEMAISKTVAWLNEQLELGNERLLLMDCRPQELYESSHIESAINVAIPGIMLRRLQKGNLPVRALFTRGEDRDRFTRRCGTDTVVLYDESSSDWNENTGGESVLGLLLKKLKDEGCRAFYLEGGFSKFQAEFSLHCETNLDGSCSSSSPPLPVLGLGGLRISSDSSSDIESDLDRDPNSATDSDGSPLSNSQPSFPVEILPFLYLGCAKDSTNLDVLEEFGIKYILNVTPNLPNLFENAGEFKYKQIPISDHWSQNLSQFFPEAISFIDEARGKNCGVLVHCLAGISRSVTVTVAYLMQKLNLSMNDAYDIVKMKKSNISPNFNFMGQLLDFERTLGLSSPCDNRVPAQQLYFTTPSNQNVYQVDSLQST

By inhibition is commonly meant the drop in the measured response relative to a control, in per cent. Turning to `Cc1ccc(N2C(=O)CC(Cn3nc(C)cc3C)C2=O)cc1` (stereo unspecified), the cell count in assay [1] turned out to be 471. The inhibition was -3.4% (inactive) in [1], 5.8% (inactive) in assay [2], 11.9% (inactive) in [4] and 25.4% (inactive) in assay [9]. In addition, in assay [2], the nuclei count was found to be 98.6%. Further, the figures for the z-score in [3] (setting [10]), in assay [3] (setting [11]) and in assay [3] (setting [12]) were 0.966, -0.538 and -0.159, respectively. In addition, the fluorescence slope in assay [5] was -0.387 (inactive); in assay [7], 0.00565 (inactive). For the same compound, the NADPH fluorescence slope in assay [6] is -2e-06 (inactive). The outcome in [8] was inactive.

For the compound `Cc1ccc(-n2c(SCC(=O)NCc3ccco3)nc3nc4c(cc3c2=O)COC(C)(C)C4)cc1`, the cell count in assay [1] stood at 518. Further, the inhibition in assay [1] is -21.3% (inactive); in assay [2] it was 9.1% (inactive); in [4], 3.97% (inactive); in [9], 17% (inactive). Besides, the nuclei count in assay [2] is 176%. Also, the z-score in assay [3] (setting [10]) was 0.611; in assay [3] (setting [11]), -1.97; in assay [3] (setting [12]) it was 0.29. The fluorescence slope in assay [5] is -0.408 (inactive); in assay [7], 0.00603 (inactive). In addition, in assay [6], the NADPH fluorescence slope was -1.9e-05 (inactive). Moreover, the result in assay [8] was inactive.

With `CCOC(=O)CNS(=O)(=O)c1cc(-c2n[nH]c(=O)c3ccccc23)ccc1C`, the cell count in [1] was found to be 550. For the same compound, the inhibition in assay [1] is -12.6% (inactive); in [2] it was -67% (inactive); in assay [4], 20.2% (inactive); in [9], 2.8% (inactive). This compound came in with a nuclei count in assay [2] of 151%. For the same compound, the values for the z-score in assay [3] (setting [10]), in [3] (setting [11]) and in [3] (setting [12]) were 2.42, 0.186 and 0.634, respectively. The values for the fluorescence slope in assay [5] and in [7] were -0.47 (inactive) and 0.00467 (inactive), respectively. The NADPH fluorescence slope in [6] is -0.000102 (inactive). Moreover, the compound was classed as inactive in assay [8].

For the compound `CCCCOc1ccccc1C(=O)NCCCCCC(=O)O`, the cell count in assay [1] was 375. Moreover, the inhibition is -2.6% (inactive) in [1], -80.5% (inactive) in assay [2], -0.584% (inactive) in assay [4] and 19.6% (inactive) in assay [9]. Also, the nuclei count in assay [2] was determined as 150%. Also, the figures for the z-score in assay [3] (setting [10]), in [3] (setting [11]) and in assay [3] (setting [12]) were 1.24, -0.608 and 1.41, respectively. Further, the fluorescence slope in assay [5] is -0.462 (inactive); in assay [7], 0.00571 (inactive). Further, the NADPH fluorescence slope in assay [6] is -0.000119 (inactive). Moreover, in assay [8], the call was inactive.

Take `CCN(CC)CCN1C(=O)C(=O)/C(=C(/O)c2c(C)[nH]c(C(=O)OC)c2C)C1c1ccc(OC)cc1` (stereo unspecified): the cell count in assay [1] amounted to 733. The inhibition was -1.5% (inactive) in assay [1], -75.7% (inactive) in [2], 0.671% (inactive) in [4] and 18.4% (inactive) in assay [9]. For the same compound, in [2], the nuclei count amounted to 194%. The z-score in assay [3] (setting [10]) is -0.146; in assay [3] (setting [11]) it was -0.0149; in assay [3] (setting [12]) it was 0.967. For the same compound, the fluorescence slope is -0.449 (inactive) in [5] and 0.00528 (inactive) in [7]. Besides, the NADPH fluorescence slope in [6] was -4e-05 (inactive). Moreover, the compound was called inactive in [8].

`C=CCN1C(=O)CC(C(=O)NC)SC1=Nc1ccc(C(=O)OCC)cc1` (stereo unspecified): the cell count in assay [1] was 634. For the same compound, the inhibition in assay [1] is 12.2% (inactive); in assay [2], -19.2% (inactive); in [4] it was -2.09% (inactive); in assay [9] it was 6.38% (inactive). For the same compound, the nuclei count in [2] amounted to 105%. In addition, the z-score is -0.632 in assay [3] (setting [10]), 0.636 in [3] (setting [11]) and -0.397 in assay [3] (setting [12]). For the same compound, the figures for the fluorescence slope in assay [5] and in assay [7] were -0.407 (inactive) and 0.00387 (inactive), respectively. In addition, the NADPH fluorescence slope in assay [6] was -5.9e-05 (inactive). For the same compound, in assay [8], the compound was classed as inactive.

As for `CC1(C)Cc2c(C#N)c(N3CCOCC3)nc(Cc3ccccc3)c2CO1`, the cell count in assay [1] worked out at 582. The inhibition in assay [1] is -0.5% (inactive); in [2], -122% (inactive); in assay [4], -3.95% (inactive); in assay [9], 17.6% (inactive). For the same compound, the nuclei count in assay [2] is 132%. Besides, the values for the z-score in assay [3] (setting [10]), in [3] (setting [11]) and in [3] (setting [12]) were -0.332, -0.948 and -0.693, respectively. Moreover, the fluorescence slope in assay [5] was -0.445 (inactive); in assay [7], 0.00448 (inactive). Also, the NADPH fluorescence slope in assay [6] is -5.6e-05 (inactive). Also, the compound was called inactive in assay [8].
